According to ChEMBL document CHEMBL1140978, “Synthesis and preliminary antibacterial evaluation of simplified thiomarinol analogs” (2009):
Where a name gives a salt, the structure may show the parent alone. Calls of active or inactive are those of the source. The rule behind the calls is not given here.

Key:
Assay type in all cases: functional
Staphylococcus aureus [1] = test: Antimicrobial activity against Staphylococcus aureus ATCC 6538 at 0.0172 uM after 17 hrs by disk diffusion assay; details: for zone of inhibition at 0.0172 µM: ATCC 6538, 17 h, read-out: IZ
Procedure, shortened: (§1)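 Disk diffusion per CLSI M2-A8. S. aureus grown on trypticase soy agar; five fresh colonies into trypticase soy broth, ~5 h standing at 35 °C, adjusted to A625 0.1 (0.5 McFarland), swabbed onto Mueller–Hinton agar. Compounds in 25% methanol/water, 15 µl loaded on 6 mm paper disks; plates ~17 h at 35 °C; inhibition zones recorded, duplicate plates per strain.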

Staphylococcus aureus [2] = test: Antimicrobial activity against Staphylococcus aureus ATCC 25923 at 0.0172 uM after 17 hrs by disk diffusion assay; details: for zone of inhibition at 0.0172 µM: ATCC 25923, 17 h, read-out: IZ; procedure, shortened: as §1
Staphylococcus aureus [3] = test: Antimicrobial activity against Staphylococcus aureus ATCC 6538 at 0.0344 uM after 17 hrs by disk diffusion assay; details: ATCC 6538, 17 h, read-out: IZ; procedure, shortened: as §1
Staphylococcus aureus [4] = test: Antimicrobial activity against Staphylococcus aureus ATCC 6538 at 0.00686 uM after 17 hrs by disk diffusion assay; details: ATCC 6538, 17 h, read-out: IZ; procedure, shortened: as §1
Staphylococcus aureus [5] = test: Antimicrobial activity against Staphylococcus aureus ATCC 25923 at 0.00686 uM after 17 hrs by disk diffusion assay; details: ATCC 25923, 17 h, read-out: IZ; procedure, shortened: as §1
Staphylococcus aureus [6] = test: Antimicrobial activity against Staphylococcus aureus ATCC 6538 at 0.0602 uM after 17 hrs by disk diffusion assay; details: ATCC 6538, 17 h, read-out: IZ; procedure, shortened: as §1
Staphylococcus aureus [7] = test: Antimicrobial activity against Staphylococcus aureus ATCC 25923 at 0.0602 uM after 17 hrs by disk diffusion assay; details: ATCC 25923, 17 h, read-out: IZ; procedure, shortened: as §1
Staphylococcus aureus [8] = test: Antimicrobial activity against Staphylococcus aureus ATCC 6538 at 0.019 uM after 17 hrs by disk diffusion assay; details: ATCC 6538, 17 h, read-out: IZ
Procedure, shortened: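 Disk diffusion on Mueller–Hinton agar (broth 2.1% w/v, agar 1.7%), following CLSI M2-A8. Inoculum from five fresh trypticase soy agar colonies grown about 5 h standing at 35 °C in trypticase soy broth, then adjusted to A625 0.1 (0.5 McFarland) and swabbed onto plates. Compounds in 25% methanol/water, 15 µl loaded on 6 mm paper disks. Plates incubated about 17 h at 35 °C, inhibition zones recorded, duplicate plates.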

Staphylococcus aureus [9] = test: Antimicrobial activity against Staphylococcus aureus ATCC 25923 at 0.019 uM after 17 hrs by disk diffusion assay; details: ATCC 25923, 17 h, read-out: IZ; procedure, shortened: as §1

Row | Structure (SMILES) | zone of inhibition at 0.0172 µM (Staphylococcus aureus [1]) | zone of inhibition at 0.0172 µM (Staphylococcus aureus [2]) | Activity (Staphylococcus aureus [1]) | Activity (Staphylococcus aureus [2]) | other results
1 | C/C(=C\C(=O)OCCCCCCCCC(=O)O)C[C@@H]1OC[C@H](C[C@H]2O[C@@H]2[C@@H](C)[C@H](C)O)[C@@H](O)[C@H]1O [PSEUDOMONIC ACID A CALCIUM SALT] | 32 mm | 26 mm | – | – | –
2 | CCN(CC)C(=O)/C=C(\C)[C@@H](O)[C@@H]1OC[C@H](C/C=C/[C@@H](C)[C@H](C)O)[C@@H](O)[C@H]1O | – | – | – | – | zone of inhibition at 0.0344 µM (Staphylococcus aureus [3]): 15 mm
3 | CCOC(=O)/C=C(\C)[C@@H](O)[C@@H]1OCC[C@@H](O)[C@H]1O | – | – | inactive | inactive | –
4 | COC(=O)/C=C(\C)[C@@H](O)[C@@H]1OC[C@H](C/C=C/[C@@H](C)[C@H](C)O)[C@@H](O)[C@H]1O | 16 mm | 13 mm | – | – | –
5 | CCCCCC[C@H]1CO[C@@H]([C@H](O)/C(C)=C/C(=O)OCC)[C@H](O)[C@@H]1O | – | – | inactive | inactive | –
6 | CCOC(=O)/C=C(\C)[C@@H](O)[C@@H]1OC[C@H](C/C=C/[C@@H](C)[C@H](C)O)[C@@H](O)[C@H]1O | 22 mm | 21 mm | – | – | –
7 | C/C(=C\C(=O)OCCCCCCCC(=O)N[C@H]1CCCNC1=O)[C@@H](O)[C@@H]1OC[C@H](C/C=C/[C@@H](C)[C@H](C)O)[C@@H](O)[C@H]1O [THIOMARINOL H] | 16 mm | 10 mm | – | – | –
8 | C/C(=C\C(=O)OC(C)C)[C@@H](O)[C@@H]1OC[C@H](C/C=C/[C@@H](C)[C@H](C)O)[C@@H](O)[C@H]1O | 22 mm | 21 mm | – | – | –
9 | CN[C@@H]1[C@H](O[C@H]2[C@H](O[C@H]3[C@H](O)[C@@H](O)[C@H](N=C(N)N)[C@@H](O)[C@@H]3N=C(N)N)O[C@@H](C)[C@]2(O)C=O)O[C@@H](CO)[C@H](O)[C@H]1O [STREPTOMYCIN SULFATE] | – | – | – | – | zone of inhibition at 0.00686 µM (Staphylococcus aureus [4]): 16 mm; zone of inhibition at 0.00686 µM (Staphylococcus aureus [5]): 14 mm
10 | CN(C)[C@@H]1C(O)=C(C(N)=O)C(=O)[C@@]2(O)C(O)=C3C(=O)c4c(O)cccc4[C@@](C)(O)[C@H]3C[C@@H]12 [TETRACYCLINE HYDROCHLORIDE] | – | – | – | – | zone of inhibition at 0.0602 µM (Staphylococcus aureus [6]): 28 mm; zone of inhibition at 0.0602 µM (Staphylococcus aureus [7]): 29 mm
11 | CC1(C)S[C@@H]2[C@H](NC(=O)Cc3ccccc3)C(=O)N2[C@H]1C(=O)O [PENICILLIN G SODIUM] | – | – | – | – | zone of inhibition at 0.019 µM (Staphylococcus aureus [8]): 40 mm; zone of inhibition at 0.019 µM (Staphylococcus aureus [9]): 32 mm
12 | C/C(=C1/CCOC1=O)[C@@H](O)[C@@H]1OCC[C@@H](O)[C@H]1O | – | – | inactive | inactive | –
13 | CCCCNC(=O)/C=C(\C)[C@@H](O)[C@@H]1OC[C@H](C/C=C/[C@@H](C)[C@H](C)O)[C@@H](O)[C@H]1O | – | – | – | – | zone of inhibition at 0.0344 µM (Staphylococcus aureus [3]): 14 mm
14 | C/C(=C\C(=O)O)[C@@H](O)[C@@H]1OC[C@H](C/C=C/[C@@H](C)[C@H](C)O)[C@@H](O)[C@H]1O | – | – | inactive | inactive | –
15 | C/C(=C1\CCOC1=O)[C@@H](O)[C@@H]1OCC[C@@H](O)[C@H]1O | – | – | inactive | inactive | –
